Results on four molecules are retold here after ChEMBL document CHEMBL1153900, “Structure-activity studies of echinomycin antibiotics against drug-resistant and biofilm-forming Staphylococcus aureus and Enterococcus faecalis” (Bioorg Med Chem Lett, 2009).

The structures appear in SMILES notation. Values after ≈ are worked out from the molar mass of the structure shown. Active and inactive are the calls of the source. Some results are limits rather than exact numbers.

In assay [1] the test system is Staphylococcus aureus. Kind of assay: Antimicrobial activity against methicillin-resistant Staphylococcus aureus L44 clinical isolate by CLIS method. Type of assay: functional. An outline of the steps:
(§1)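 MIC and MBC determined against biofilm-forming strains: MSSA ATCC 35556, E. faecalis ATCC 29212, and two clinical biofilm-forming MRSA isolates (L32, L44) obtained from patient blood samples.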

Assay [2] concerns Staphylococcus aureus. Kind of assay: Inhibition of Staphylococcus aureus ATCC 35556 biofilm formation at MIC.
In assay [3] the test system is Enterococcus faecalis. As to the kind of experiment: Inhibition of Enterococcus faecalis ATCC 29212 biofilm formation assessed as concentration required to eradicate growth after 24 hrs.
Assay [4] concerns Staphylococcus aureus. Kind of assay: Antimicrobial activity against methicillin-susceptible Staphylococcus aureus ATCC 35556 assessed as reduction in bacterial load at 2 X MIC over 24 hrs by time-kill assay.
Assay [5] deals with Enterococcus faecalis. Kind of assay: Antimicrobial activity against Enterococcus faecalis ATCC 29212 assessed as reduction in bacterial load at 2 X MIC over 24 hrs by time-kill assay.
Assay [6] concerns Staphylococcus aureus. As to the kind of experiment: Antimicrobial activity against methicillin-resistant Staphylococcus aureus L32 clinical isolate assessed as reduction in bacterial load at 4 fold MIC over 24 hrs by time-kill assay. Type of assay: functional. An outline of the steps:
(§2)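 Time-kill assay at 2× and 4× MIC over 24 h. Starting inoculum 5 × 10⁵ CFU/mL. Read-out is the mean change in bacterial density (log₁₀ CFU/mL) from the starting inoculum at 24 h, compared with a growth control.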

Assay [7] has as its system Enterococcus faecalis. Kind of assay: Antimicrobial activity against Enterococcus faecalis ATCC 29212 assessed as reduction in bacterial load at 4 fold MIC over 24 hrs by time-kill assay.
The test system of assay [8] is Enterococcus faecalis. As to the kind of experiment: Inhibition of Enterococcus faecalis ATCC 29212 biofilm formation at MIC.
In assay [9] the test system is Staphylococcus aureus. Kind of assay: Antimicrobial activity against methicillin-resistant Staphylococcus aureus L32 clinical isolate by CLIS method. The class given is functional. An outline of the steps:
as §1

Assay [10] deals with Staphylococcus aureus. As to the kind of experiment: Inhibition of methicillin-susceptible Staphylococcus aureus ATCC […] biofilm formation assessed as concentration required to eradicate growth after 24 hrs. The class given is functional. An outline of the steps: (§3)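 Modified Calgary pin-lid biofilm device, testing sessile bacteria seeded from an established biofilm. MBIC is the concentration giving no visible growth after 24 h incubation of preformed biofilm with antibiotic. MBEC is the minimal concentration that eradicates CFU/mL growth from the biofilm.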

The next assay relates to HCT-116. Kind of assay: Cytotoxicity against human HCT116 cells. Type of assay: functional, cell-based.
For assay [11], the system named is Staphylococcus aureus. Kind of assay: Antimicrobial activity against methicillin-susceptible Staphylococcus aureus ATCC 35556 by CLIS method.
In assay [12] the test system is Staphylococcus aureus. As to the kind of experiment: Inhibition of methicillin-susceptible Staphylococcus aureus ATCC 35556 biofilm formation assessed as visible growth after 24 hrs.
Assay [13] deals with Staphylococcus aureus. As to the kind of experiment: Antimicrobial activity against methicillin-resistant Staphylococcus aureus L44 clinical isolate assessed as reduction in bacterial load at 4 fold MIC over 24 hrs by time-kill assay. Type of assay: functional. An outline of the steps: as §2
Assay [14] deals with Enterococcus faecalis. As to the kind of experiment: Antimicrobial activity against Enterococcus faecalis ATCC 29212 by CLIS method.
Assay [15] deals with Staphylococcus aureus. As to the kind of experiment: Antimicrobial activity against methicillin-resistant Staphylococcus aureus L32 clinical isolate assessed as reduction in bacterial load at 2 X MIC over 24 hrs by time-kill assay. The class given is functional. Summed up:
as §2

The subject of assay [16] is Staphylococcus aureus. As to the kind of experiment: Antimicrobial activity against methicillin-susceptible Staphylococcus aureus ATCC 35556 assessed as reduction in bacterial load at 4 fold MIC over 24 hrs by time-kill assay.
The subject of assay [17] is Staphylococcus aureus. As to the kind of experiment: Antimicrobial activity against methicillin-resistant Staphylococcus aureus L44 clinical isolate assessed as reduction in bacterial load at 2 X MIC over 24 hrs by time-kill assay. Type of assay: functional. Summed up:
as §2

Assay [18] deals with Enterococcus faecalis. Kind of assay: Inhibition of Enterococcus faecalis ATCC 29212 biofilm formation assessed as visible growth after 24 hrs.
Assay [19] has as its system Staphylococcus aureus. As to the kind of experiment: Inhibition of methicillin-resistant Staphylococcus aureus L44 clinical isolate biofilm formation assessed as concentration required to eradicate growth after 24 hrs. Type of assay: functional. An outline of the steps: as §3
Assay [20] concerns Staphylococcus aureus. Kind of assay: Inhibition of methicillin-resistant Staphylococcus aureus L32 clinical isolate biofilm formation assessed as visible growth after 24 hrs. Type of assay: functional. An outline of the steps: as §3
Assay [21] concerns Staphylococcus aureus. As to the kind of experiment: Inhibition of methicillin-resistant Staphylococcus aureus L44 clinical isolate biofilm formation assessed as visible growth after 24 hrs. Type of assay: functional. An outline of the steps: as §3
Assay [22] relates to Staphylococcus aureus. As to the kind of experiment: Inhibition of methicillin-resistant Staphylococcus aureus L32 clinical isolate biofilm formation assessed as concentration required to eradicate growth after 24 hrs. The class given is functional, isolateL32. Summed up: as §3
Assay [23] has as its system Staphylococcus aureus. Kind of assay: Inhibition of methicillin-susceptible Staphylococcus aureus ATCC 35556 biofilm formation assessed as concentration required to eradicate growth after 24 hrs.

Take `CS[C@@H]1[C@H]2C(=O)N(C)[C@@H](C(C)C)C(=O)OC[C@@H](NC(=O)c3cnc4ccccc4n3)C(=O)N[C@@H](C)C(=O)N(C)[C@@H](C[S+]1[O-])C(=O)N(C)[C@@H](C(C)C)C(=O)OC[C@@H](NC(=O)c1cnc3ccccc3n1)C(=O)N[C@@H](C)C(=O)N2C` (stereo partly drawn): the MBC (usually the lowest tested concentration that kills the bacteria rather than only halting them) is 7.17 µM (≈ 8.01 µg/mL) in the assay with Staphylococcus aureus [1], 7.17 µM (≈ 8.01 µg/mL) against Staphylococcus aureus [9], 3.58 µM (≈ 4 µg/mL) in the assay on Staphylococcus aureus [11] and > 14 µM with Enterococcus faecalis [14]. Further, the MIC (commonly the smallest concentration in the dilution series that meets the test's criterion for growth inhibition) was found to be 1.79 µM (≈ 2 µg/mL) against Staphylococcus aureus [1], 1.79 µM (≈ 2 µg/mL) against Staphylococcus aureus [9], 0.9 µM (≈ 1.01 µg/mL) in the assay with Staphylococcus aureus [11] and 0.22 µM (≈ 0.246 µg/mL) in the assay with Enterococcus faecalis [14]. The outcome with Staphylococcus aureus [2] and in the assay on Enterococcus faecalis [8] was Active. Also, the MBEC in the assay on Enterococcus faecalis [3], with Staphylococcus aureus [10] and in the assay on Enterococcus faecalis [18] was >4 µM throughout. Moreover, the log10CFU/ml with Staphylococcus aureus [4] is on record as -3.39; in the assay with Enterococcus faecalis [5], 0.69; in the assay on Staphylococcus aureus [6], -2.15; with Enterococcus faecalis [7], -1.04; in the assay with Staphylococcus aureus [13] it was -2.24; with Staphylococcus aureus [15], -1.35. Also, the log10CFU/ml in the assay on Staphylococcus aureus [16] is -3.24; with Staphylococcus aureus [17], -1.09. Also, in the assay with HCT-116, the midpoint of inhibition, the IC50, lay at 0.4 µM. In the assay on Staphylococcus aureus [12], the MBIC turned out to be 3.6 µM.

In the case of `CS[C@H]1SC[C@H](N(C)C(=O)[C@H](C)NC(=O)[C@@H](CO)NC(=O)c2cnc3ccccc3n2)C(=O)N(C)[C@@H](C(C)C)C(=O)OC[C@@H](NC(=O)c2cnc3ccccc3n2)C(=O)N[C@@H](C)C(=O)N(C)[C@@H]1C(=O)N(C)[C@H](C(=O)O)C(C)C` [DEPSIECHINOSERINE], the MBC against Staphylococcus aureus [1], in the assay on Staphylococcus aureus [9], in the assay on Staphylococcus aureus [11] and against Enterococcus faecalis [14] was > 14 µM throughout. Moreover, the MIC against Staphylococcus aureus [1] was > 14 µM; with Staphylococcus aureus [9] it was > 14 µM; in the assay on Staphylococcus aureus [11], > 14 µM; in the assay on Enterococcus faecalis [14] it was 14 µM (≈ 15.7 µg/mL). In addition, in the assay on HCT-116, it took 4.6 µM to reach half-maximal inhibition (IC50).

In the case of `CS[C@H]1SC[C@H]2C(=O)N(C)[C@@H](C(C)C)C(=O)OC[C@@H](NC(=O)c3cnc4ccccc4n3)C(=O)N[C@@H](C)C(=O)N(C)[C@@H]1C(=O)N(C)[C@@H](C(C)C)C(=O)OC[C@@H](NC(=O)c1cnc3ccccc3n1)C(=O)N[C@@H](C)C(=O)N2C` [ECHINOMYCIN], the MBC in the assay with Staphylococcus aureus [1] was 0.45 µM (≈ 0.496 µg/mL); against Staphylococcus aureus [9], 0.91 µM (≈ 1 µg/mL); against Staphylococcus aureus [11], 0.45 µM (≈ 0.496 µg/mL); against Enterococcus faecalis [14], 0.11 µM (≈ 0.121 µg/mL). For the same molecule, the MIC with Staphylococcus aureus [1] was found to be 0.03 µM (≈ 0.033 µg/mL); against Staphylococcus aureus [9] it was 0.03 µM (≈ 0.033 µg/mL); in the assay on Staphylococcus aureus [11], 0.01 µM (≈ 0.011 µg/mL); in the assay on Enterococcus faecalis [14] it was 0.01 µM (≈ 0.011 µg/mL). Further, the MBIC is >4 µM with Staphylococcus aureus [19]; 0.22 µM in the assay on Enterococcus faecalis [3]; >4 µM with Staphylococcus aureus [20]; >4 µM with Staphylococcus aureus [21]; >4 µM in the assay on Staphylococcus aureus [22]; 0.03 µM in the assay with Staphylococcus aureus [12]. Further, the MBIC with Enterococcus faecalis [18] came out at 0.22 µM. The outcome in the assay on Staphylococcus aureus [2] and in the assay with Enterococcus faecalis [8] was Active. Further, the log10CFU/ml with Staphylococcus aureus [4] is on record as -1.54; in the assay on Enterococcus faecalis [5], 0.04; in the assay on Staphylococcus aureus [6], -2.39; in the assay with Enterococcus faecalis [7], -1.42; in the assay on Staphylococcus aureus [13] it was -1.23; in the assay on Staphylococcus aureus [15], 0.61. Further, the values for the log10CFU/ml in the assay with Staphylococcus aureus [16] and in the assay with Staphylococcus aureus [17] were -1.79 and 0.423, respectively. In addition, the IC50 (usually the concentration that gives 50% inhibition) in the assay with HCT-116 was < 0.003 µM. The MBEC in the assay with Staphylococcus aureus [23] was determined as 0.22 µM.

`CS[C@@H](SC[C@@H](C(=O)N(C)[C@H](C(=O)O)C(C)C)N(C)C(=O)[C@H](C)NC(=O)[C@@H](CO)NC(=O)c1cnc2ccccc2n1)[C@@H](C(=O)N(C)[C@H](C(=O)O)C(C)C)N(C)C(=O)[C@H](C)NC(=O)[C@@H](CO)NC(=O)c1cnc2ccccc2n1` [ECHINOSERINE]: the MBC in the assay with Staphylococcus aureus [1], in the assay with Staphylococcus aureus [9], in the assay on Staphylococcus aureus [11] and in the assay on Enterococcus faecalis [14] was > 14 µM each time. The MIC in the assay on Staphylococcus aureus [1], in the assay with Staphylococcus aureus [9], against Staphylococcus aureus [11] and in the assay on Enterococcus faecalis [14] was > 14 µM each time. This molecule gave an IC50 in the assay on HCT-116 of 13.4 µM.
